Results: PMC8802302 (Journal of Medicinal Chemistry, 2021)

What was measured:
NUAK1 [1] = target: T1, NUAK1 (Homo sapiens, UniProt O60285); experiment: NanoBRET assay follow-up; assay type: cell-based
T1 sequence (O60285 1-661): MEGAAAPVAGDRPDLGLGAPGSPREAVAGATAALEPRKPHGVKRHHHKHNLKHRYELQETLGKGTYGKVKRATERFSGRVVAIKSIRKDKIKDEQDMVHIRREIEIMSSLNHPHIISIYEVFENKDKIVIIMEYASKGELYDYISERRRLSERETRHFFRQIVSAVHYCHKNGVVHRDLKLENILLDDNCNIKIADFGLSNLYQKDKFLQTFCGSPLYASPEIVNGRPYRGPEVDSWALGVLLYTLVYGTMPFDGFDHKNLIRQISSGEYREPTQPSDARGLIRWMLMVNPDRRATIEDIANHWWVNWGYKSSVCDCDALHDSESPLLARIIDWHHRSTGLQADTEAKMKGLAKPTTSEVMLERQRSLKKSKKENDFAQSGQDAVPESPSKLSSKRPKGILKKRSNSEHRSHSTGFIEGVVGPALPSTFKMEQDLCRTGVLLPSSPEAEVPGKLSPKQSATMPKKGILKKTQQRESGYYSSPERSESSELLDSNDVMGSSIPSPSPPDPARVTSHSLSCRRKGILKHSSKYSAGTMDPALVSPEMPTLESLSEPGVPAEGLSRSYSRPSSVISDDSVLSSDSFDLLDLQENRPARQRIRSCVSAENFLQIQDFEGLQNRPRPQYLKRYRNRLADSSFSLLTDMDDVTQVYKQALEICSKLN

16-member kinase panel = experiment: Eurofins custom enzymatic kinase panel, count of kinases inhibited; assay type: biochemical; conditions: 16-member Eurofins panel, 1 μM
Procedure, shortened: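 Radiometric kinase assays were run with ATP at Km. Each test compound was tested at a single concentration of 1 μM, in duplicate, against each panel kinase, with results as percent of control. The count is the number of kinases at ≤ 10 PoC, i.e. inhibited ≥ 90%.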

MARK3 (NLuc-MARK3) = MARK3 (NLuc-MARK3) (Homo sapiens, UniProt P27448); experiment: NanoBRET cellular target engagement assay; assay type: cell-based
[2] = tested on: 403 wild-type (WT) human kinases; experiment: DiscoverX scanMAX kinome-wide selectivity screen; assay type: binding; conditions: 403 WT human kinases; for no. kinases with PoC < 10: DiscoverX scanMAX, 1 μM; for S10 (1 μM): Percentage of screened kinases with PoC values < 10 at 1 μM
PAMPA permeability = assay type: in vitro ADME; conditions: PBS pH 7.4, 5 h incubation
Procedure, shortened: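 DMSO stocks of test compound were diluted in PBS pH 7.4 and added to the donor side of a precoated PAMPA plate, with PBS pH 7.4 as acceptor, for 5 h. Both compartments were quantified by chemiluminescent nitrogen detection against a calibration curve, with background nitrogen corrected. Effective permeability was calculated from donor and acceptor concentrations, using measured rather than assumed solubility.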

LRRK2 = LRRK2 (Homo sapiens, UniProt Q5S007); experiment: NanoBRET assay follow-up; assay type: cell-based; conditions: singlicate (n = 1) dose–response
TBK1 = target: T2, TBK1 (Homo sapiens, UniProt Q9UHD2); experiment: Eurofins kinase enzymatic radiometric assay; assay type: biochemical; conditions: enzymatic IC50 values
T2 sequence (Q9UHD2 1-729): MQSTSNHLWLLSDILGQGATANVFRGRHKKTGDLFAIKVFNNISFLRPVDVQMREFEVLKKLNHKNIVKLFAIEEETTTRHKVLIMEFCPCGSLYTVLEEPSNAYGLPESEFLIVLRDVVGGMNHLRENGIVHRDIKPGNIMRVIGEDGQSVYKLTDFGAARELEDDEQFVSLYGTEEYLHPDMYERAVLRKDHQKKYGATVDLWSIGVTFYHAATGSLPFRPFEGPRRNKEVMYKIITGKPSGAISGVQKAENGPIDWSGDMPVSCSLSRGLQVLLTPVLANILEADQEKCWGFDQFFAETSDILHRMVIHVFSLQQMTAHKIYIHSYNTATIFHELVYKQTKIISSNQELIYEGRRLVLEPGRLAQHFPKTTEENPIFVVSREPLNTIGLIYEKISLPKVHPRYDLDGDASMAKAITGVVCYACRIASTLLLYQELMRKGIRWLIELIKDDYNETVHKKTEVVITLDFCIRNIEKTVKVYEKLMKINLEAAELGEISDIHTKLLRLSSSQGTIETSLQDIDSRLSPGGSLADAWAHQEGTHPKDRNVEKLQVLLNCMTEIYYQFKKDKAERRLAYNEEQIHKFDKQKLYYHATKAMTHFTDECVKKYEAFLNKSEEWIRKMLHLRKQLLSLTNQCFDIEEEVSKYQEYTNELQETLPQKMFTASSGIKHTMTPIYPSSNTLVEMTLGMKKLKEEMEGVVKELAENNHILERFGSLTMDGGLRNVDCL
Procedure, shortened: (§1)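 Both kinases of each pair (NUAK1/NUAK2; TBK1/IKKε) were tested in radiometric assays with ATP at Km. Test compounds were run as 9-point dose–response curves in duplicate. IC50 values for the two kinases were then compared as a fold difference.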

NUAK1 [3] = target: T1, NUAK1; experiment: Eurofins kinase enzymatic radiometric assay; assay type: biochemical; conditions: enzymatic IC50 values
Procedure, shortened: as §1

MYLK2 = MYLK2 (Homo sapiens, UniProt Q9H1R3); experiment: NanoBRET assay follow-up; assay type: cell-based
TYK2 = TYK2 (Homo sapiens, UniProt P29597); experiment: NanoBRET assay follow-up; assay type: cell-based; conditions: singlicate (n = 1) dose–response
TBK1 (NLuc-TBK1) = target: T3, TBK1 (NLuc-TBK1) (Homo sapiens, UniProt Q9UHD2); experiment: NanoBRET cellular target engagement assay; assay type: cell-based; conditions: HEK293, 0.5 μM tracer K-5; n = 1 where no error, SEM n = 3
T3 sequence (Q9UHD2 1-729): T2 sequence (Q9UHD2 1-729)
Procedure, shortened: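 HEK293 cells were grown in DMEM with 10% FBS at 37 °C under 5% CO2, passaged every 72 h with trypsin and kept below confluency. Cells expressed NanoLuc fusions (DRAK1-NLuc or NLuc-TBK1). Dose–response was run per the manufacturer's protocol, with 0.5 μM tracer K-9 for DRAK1 and 0.5 μM tracer K-5 for TBK1. SEM was reported where assays were repeated.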

DRAK1 (DRAK1-NLuc) = target: T4, DRAK1 (DRAK1-NLuc) (Homo sapiens, UniProt Q9UEE5); experiment: NanoBRET cellular target engagement assay; assay type: cell-based; conditions: HEK293, 0.5 μM tracer K-9; n = 1 where no error, SEM n = 3
T4 sequence (Q9UEE5 1-414): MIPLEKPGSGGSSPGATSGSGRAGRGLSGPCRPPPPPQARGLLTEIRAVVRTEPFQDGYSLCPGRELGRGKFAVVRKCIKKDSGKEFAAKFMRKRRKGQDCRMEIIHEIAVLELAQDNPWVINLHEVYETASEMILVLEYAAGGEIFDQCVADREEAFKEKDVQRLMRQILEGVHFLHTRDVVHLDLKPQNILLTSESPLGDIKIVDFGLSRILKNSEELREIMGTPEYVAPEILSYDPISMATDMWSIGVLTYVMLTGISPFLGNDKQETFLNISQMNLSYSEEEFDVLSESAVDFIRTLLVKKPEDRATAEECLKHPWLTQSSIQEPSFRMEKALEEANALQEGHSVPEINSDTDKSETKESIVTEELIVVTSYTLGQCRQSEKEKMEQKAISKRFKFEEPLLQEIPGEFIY

MARK4 (NLuc-MARK4) = target: T5, MARK4 (NLuc-MARK4) (Homo sapiens, UniProt Q96L34); experiment: NanoBRET cellular target engagement assay; assay type: cell-based; conditions: HEK293, 0.5 μM tracer K-5; n = 1 where no error, SEM n = 2
T5 sequence (Q96L34 1-752): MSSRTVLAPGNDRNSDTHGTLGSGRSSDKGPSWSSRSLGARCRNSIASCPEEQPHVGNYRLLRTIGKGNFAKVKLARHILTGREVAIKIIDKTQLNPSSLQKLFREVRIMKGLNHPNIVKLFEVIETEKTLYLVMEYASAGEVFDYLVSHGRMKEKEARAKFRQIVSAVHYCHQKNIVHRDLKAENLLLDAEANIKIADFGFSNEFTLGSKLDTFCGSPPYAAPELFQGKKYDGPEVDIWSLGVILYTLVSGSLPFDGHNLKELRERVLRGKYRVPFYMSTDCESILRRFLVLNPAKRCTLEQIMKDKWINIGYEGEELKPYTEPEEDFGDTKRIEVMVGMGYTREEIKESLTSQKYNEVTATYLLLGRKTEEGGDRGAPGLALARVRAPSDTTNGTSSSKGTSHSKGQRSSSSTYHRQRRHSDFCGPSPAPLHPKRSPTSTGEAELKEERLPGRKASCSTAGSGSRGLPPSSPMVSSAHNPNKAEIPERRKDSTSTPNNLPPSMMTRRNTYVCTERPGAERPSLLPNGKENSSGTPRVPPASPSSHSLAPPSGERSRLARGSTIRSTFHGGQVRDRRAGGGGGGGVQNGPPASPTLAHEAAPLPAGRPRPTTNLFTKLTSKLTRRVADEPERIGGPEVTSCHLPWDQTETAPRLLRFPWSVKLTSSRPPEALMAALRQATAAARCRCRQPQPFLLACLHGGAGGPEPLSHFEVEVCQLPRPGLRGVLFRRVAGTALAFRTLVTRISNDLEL

Chain of MARK3 (NLuc-MARK3) (P27448 whole entry): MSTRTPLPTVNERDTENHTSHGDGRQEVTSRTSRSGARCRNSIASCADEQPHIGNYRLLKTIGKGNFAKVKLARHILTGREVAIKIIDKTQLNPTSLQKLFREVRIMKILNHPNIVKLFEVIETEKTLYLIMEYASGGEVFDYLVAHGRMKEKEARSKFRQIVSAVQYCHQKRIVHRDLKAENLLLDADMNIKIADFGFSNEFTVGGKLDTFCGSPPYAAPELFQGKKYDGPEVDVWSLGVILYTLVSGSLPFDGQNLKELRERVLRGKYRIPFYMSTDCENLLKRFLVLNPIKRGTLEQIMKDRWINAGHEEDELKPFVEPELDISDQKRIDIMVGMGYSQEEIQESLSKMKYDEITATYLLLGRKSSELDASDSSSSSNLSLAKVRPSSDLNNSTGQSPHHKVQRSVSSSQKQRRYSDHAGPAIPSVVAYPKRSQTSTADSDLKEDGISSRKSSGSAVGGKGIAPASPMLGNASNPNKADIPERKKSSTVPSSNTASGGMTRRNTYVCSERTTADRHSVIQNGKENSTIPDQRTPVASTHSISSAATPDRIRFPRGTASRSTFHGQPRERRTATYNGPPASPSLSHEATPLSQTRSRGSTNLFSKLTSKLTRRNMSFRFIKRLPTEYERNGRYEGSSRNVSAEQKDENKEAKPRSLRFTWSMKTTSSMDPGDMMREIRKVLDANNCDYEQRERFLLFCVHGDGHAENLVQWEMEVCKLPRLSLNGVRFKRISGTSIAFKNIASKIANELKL
Chain of TYK2 (P29597 whole entry): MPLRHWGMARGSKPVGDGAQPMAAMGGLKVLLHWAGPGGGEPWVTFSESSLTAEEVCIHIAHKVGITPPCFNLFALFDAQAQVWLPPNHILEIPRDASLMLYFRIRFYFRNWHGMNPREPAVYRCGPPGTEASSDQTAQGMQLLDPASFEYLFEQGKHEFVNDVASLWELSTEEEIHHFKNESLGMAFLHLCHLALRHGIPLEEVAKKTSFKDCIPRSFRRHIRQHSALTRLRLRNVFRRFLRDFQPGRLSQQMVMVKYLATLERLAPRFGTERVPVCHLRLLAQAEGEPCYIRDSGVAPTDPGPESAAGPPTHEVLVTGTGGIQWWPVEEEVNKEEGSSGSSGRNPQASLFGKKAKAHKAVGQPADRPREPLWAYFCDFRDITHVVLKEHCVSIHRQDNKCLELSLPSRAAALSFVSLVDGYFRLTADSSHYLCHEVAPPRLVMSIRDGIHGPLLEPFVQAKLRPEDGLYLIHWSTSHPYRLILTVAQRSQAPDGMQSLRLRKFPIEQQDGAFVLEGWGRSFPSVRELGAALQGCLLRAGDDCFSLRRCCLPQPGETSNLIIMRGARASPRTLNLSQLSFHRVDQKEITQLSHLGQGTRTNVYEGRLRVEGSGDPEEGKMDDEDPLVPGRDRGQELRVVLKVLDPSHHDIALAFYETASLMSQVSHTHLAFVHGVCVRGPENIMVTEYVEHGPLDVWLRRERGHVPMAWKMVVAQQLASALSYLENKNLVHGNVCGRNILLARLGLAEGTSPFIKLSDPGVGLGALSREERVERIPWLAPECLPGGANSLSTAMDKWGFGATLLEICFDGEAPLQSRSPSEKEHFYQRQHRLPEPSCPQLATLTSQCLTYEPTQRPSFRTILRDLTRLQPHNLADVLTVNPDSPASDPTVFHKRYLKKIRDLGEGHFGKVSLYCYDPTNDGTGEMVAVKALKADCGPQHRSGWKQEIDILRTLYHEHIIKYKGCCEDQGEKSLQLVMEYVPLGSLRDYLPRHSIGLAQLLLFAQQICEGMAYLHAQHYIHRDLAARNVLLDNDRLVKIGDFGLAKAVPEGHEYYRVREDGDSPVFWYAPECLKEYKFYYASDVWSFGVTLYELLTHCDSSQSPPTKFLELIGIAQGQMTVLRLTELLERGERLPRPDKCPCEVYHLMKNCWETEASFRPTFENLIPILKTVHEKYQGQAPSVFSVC
Chain of MYLK2 (Q9H1R3 whole entry): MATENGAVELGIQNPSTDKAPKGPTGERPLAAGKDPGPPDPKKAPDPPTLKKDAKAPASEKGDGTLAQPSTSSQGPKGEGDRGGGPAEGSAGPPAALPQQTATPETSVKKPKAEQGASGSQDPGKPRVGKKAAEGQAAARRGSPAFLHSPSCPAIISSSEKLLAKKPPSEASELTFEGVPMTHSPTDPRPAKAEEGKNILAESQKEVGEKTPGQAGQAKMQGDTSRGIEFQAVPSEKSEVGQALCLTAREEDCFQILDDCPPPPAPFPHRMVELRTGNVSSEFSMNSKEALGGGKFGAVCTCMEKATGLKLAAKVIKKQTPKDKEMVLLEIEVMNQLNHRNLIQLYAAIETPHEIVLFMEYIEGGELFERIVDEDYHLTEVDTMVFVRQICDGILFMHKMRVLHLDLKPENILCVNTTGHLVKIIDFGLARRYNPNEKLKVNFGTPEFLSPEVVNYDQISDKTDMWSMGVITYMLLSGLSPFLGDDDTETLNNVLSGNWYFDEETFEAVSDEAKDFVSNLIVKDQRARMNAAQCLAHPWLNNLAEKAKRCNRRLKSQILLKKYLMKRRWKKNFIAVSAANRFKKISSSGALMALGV
Chain of LRRK2 (Q5S007 whole entry): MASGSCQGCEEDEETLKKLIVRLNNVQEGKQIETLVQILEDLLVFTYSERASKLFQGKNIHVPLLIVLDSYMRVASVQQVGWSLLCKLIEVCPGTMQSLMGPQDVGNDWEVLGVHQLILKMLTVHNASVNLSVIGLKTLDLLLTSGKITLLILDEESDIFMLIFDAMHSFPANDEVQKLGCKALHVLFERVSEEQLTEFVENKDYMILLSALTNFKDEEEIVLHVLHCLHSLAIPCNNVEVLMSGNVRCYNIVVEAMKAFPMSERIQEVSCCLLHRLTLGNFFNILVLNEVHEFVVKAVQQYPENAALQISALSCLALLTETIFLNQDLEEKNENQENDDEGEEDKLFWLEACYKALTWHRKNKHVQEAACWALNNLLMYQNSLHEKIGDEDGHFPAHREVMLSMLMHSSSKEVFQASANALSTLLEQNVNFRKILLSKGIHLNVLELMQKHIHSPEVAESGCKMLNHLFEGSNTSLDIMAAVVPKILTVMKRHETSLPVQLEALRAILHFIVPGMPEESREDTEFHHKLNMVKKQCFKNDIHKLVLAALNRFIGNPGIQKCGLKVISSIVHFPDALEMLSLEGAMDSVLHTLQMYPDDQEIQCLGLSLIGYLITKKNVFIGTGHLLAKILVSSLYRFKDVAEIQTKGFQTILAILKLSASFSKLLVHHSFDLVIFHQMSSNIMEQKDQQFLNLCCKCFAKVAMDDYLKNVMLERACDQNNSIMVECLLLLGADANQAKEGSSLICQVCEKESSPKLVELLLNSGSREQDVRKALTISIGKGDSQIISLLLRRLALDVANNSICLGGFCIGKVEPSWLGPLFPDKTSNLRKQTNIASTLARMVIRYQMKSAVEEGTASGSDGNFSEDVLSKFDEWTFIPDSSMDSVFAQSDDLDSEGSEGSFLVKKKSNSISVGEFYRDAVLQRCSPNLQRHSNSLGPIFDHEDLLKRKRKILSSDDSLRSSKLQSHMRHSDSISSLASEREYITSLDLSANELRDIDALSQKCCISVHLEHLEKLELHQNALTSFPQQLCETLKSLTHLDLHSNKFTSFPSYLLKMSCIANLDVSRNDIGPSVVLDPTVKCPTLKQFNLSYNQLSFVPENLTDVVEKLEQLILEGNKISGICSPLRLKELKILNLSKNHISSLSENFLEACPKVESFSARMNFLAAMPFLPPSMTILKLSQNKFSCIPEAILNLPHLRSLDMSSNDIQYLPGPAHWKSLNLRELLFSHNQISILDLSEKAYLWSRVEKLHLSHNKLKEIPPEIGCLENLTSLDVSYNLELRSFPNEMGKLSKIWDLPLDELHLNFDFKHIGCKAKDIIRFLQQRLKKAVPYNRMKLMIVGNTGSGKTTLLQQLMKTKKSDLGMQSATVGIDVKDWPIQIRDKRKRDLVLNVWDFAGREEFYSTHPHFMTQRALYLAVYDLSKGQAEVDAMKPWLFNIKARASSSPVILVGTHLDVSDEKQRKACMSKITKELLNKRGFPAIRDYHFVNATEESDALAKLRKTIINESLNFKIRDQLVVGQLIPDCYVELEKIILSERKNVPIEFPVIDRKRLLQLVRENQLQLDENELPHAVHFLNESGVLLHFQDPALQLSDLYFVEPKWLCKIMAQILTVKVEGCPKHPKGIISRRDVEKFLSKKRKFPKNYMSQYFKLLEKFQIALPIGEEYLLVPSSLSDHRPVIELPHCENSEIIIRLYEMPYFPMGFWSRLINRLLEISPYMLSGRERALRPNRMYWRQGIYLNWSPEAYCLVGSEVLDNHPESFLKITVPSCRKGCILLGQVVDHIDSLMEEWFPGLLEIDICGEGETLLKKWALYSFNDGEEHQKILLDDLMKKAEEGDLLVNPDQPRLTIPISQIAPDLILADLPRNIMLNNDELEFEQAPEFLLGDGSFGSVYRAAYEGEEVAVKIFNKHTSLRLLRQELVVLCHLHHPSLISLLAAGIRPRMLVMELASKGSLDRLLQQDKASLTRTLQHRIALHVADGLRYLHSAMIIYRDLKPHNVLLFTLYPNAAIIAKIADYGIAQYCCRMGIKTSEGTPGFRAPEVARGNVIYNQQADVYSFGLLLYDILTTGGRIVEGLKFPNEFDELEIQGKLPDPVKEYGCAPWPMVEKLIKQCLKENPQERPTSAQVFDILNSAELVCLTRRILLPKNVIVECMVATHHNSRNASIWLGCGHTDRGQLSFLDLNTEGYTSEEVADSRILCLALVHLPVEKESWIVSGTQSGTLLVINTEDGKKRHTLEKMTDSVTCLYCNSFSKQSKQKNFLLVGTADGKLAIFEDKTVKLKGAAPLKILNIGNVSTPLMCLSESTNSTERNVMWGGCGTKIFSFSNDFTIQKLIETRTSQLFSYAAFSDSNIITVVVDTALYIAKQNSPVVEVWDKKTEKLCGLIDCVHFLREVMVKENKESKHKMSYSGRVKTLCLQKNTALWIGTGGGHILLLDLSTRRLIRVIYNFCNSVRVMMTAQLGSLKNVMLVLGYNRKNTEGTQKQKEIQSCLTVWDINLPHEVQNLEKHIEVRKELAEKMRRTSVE

SMILES	no. kinases ≤ 10 PoC in enzyme panel (16-member kinase panel)	no. kinases with PoC < 10 [2]	S10 (1 μM) [2]	Pe (permeability coefficient, PAMPA) (PAMPA permeability)	other results
O=C(NCCCNc1nc(Nc2cccc(NC(=O)N3CCCC3)c2)ncc1I)c1cccs1 [BX-795, reference compound]	16	–	–	–	IC50 (NUAK1 [1]): 187 nM; fold loss in potency, enzymatic to NanoBRET, NUAK1 (NUAK1 [1]; published enzymatic IC50 vs NanoBRET IC50): ~34 fold; IC50 (MARK3 (NLuc-MARK3)): 515 nM
Cc1nn(CC(F)(F)F)cc1Nc1ncc(C2CC2)c(NCCc2c[nH]cn2)n1 [Compound 3, N^4-(2-(1H-Imidazol-4-yl)ethyl)-5-cyclopropyl-N^2-(3-methyl-1-(2,2,2-trifluoroethyl)-1H-pyrazol-4-yl)pyrimidine-2,4-diamine]	0	2	0.005	low permeability	LRRK2 NanoBRET IC50 (LRRK2): did not have any activity
Cc1nn(CC(F)(F)F)cc1Nc1ncc(C2CC2)c(NCc2ccc(S(N)(=O)=O)cc2)n1 [Compound 5, 4-(((5-Cyclopropyl-2-((3-methyl-1-(2,2,2-trifluoroethyl)-1H-pyrazol-4-yl)amino)pyrimidin-4-yl)amino)methyl)benzenesulfonamide]	1	2	0.005	below the limit of quantitation	fold difference in potency for TBK1 and IKKε (TBK1): 8 fold
NS(=O)(=O)c1ccc(CNc2nc(Nc3cccc(NC(=O)N4CCCC4)c3)ncc2Br)cc1 [Compound 13, N-(3-((5-Bromo-4-((4-sulfamoylbenzyl)amino)pyrimidin-2-yl)amino)phenyl)pyrrolidine-1-carboxamide]	4	–	0.03	below the limit of quantitation	fold difference between NUAK1 and NUAK2 (NUAK1 [3]): ~3 fold
Cc1nn(CC(F)(F)F)cc1Nc1nccc(NCCc2cnc[nH]2)n1 [Compound 15, N^4-(2-(1H-Imidazol-5-yl)ethyl)-N^2-(3-methyl-1-(2,2,2-trifluoroethyl)-1H-pyrazol-4-yl)pyrimidine-2,4-diamine]	0	0	–	low permeability	fold loss in potency, enzymatic versus NanoBRET, MYLK2 (MYLK2): < 10 fold; MYLK2 NanoBRET IC50 (MYLK2; singlicate (n = 1) dose–response): single digit micromolar activity
NS(=O)(=O)c1ccc(CNc2ccnc(Nc3cccc(NC(=O)N4CCCC4)c3)n2)cc1 [Compound 16, N-(3-((4-((4-Sulfamoylbenzyl)amino)pyrimidin-2-yl)amino)phenyl)pyrrolidine-1-carboxamide]	0	1	–	below the limit of quantitation	TYK2 NanoBRET IC50 (TYK2): did not have any activity
O=C(NCCCNc1nc(Nc2cccc(NC(=O)N3CCCC3)c2)ncc1Br)C1CCC1 [Compound 18, N-(3-((5-Bromo-4-((3-(cyclobutanecarboxamido)propyl)amino)pyrimidin-2-yl)amino)phenyl)pyrrolidine-1-carboxamide]	16	90	0.223	–	MARK3 NanoBRET IC50 (MARK3 (NLuc-MARK3); HEK293, 0.5 μM tracer K-9, n = 1 where no error, SEM n = 2): submicromolar; TBK1 NanoBRET IC50 (TBK1 (NLuc-TBK1)): submicromolar; DRAK1 NanoBRET IC50 (DRAK1 (DRAK1-NLuc)): submicromolar; MARK4 NanoBRET IC50 (MARK4 (NLuc-MARK4)): submicromolar
NS(=O)(=O)c1ccc(CNc2ccnc(Nc3cccc(CN4CCOCC4)c3)n2)cc1 [Compound 19, 4-(((2-((3-(Morpholinomethyl)phenyl)amino)pyrimidin-4-yl)amino)methyl)benzenesulfonamide]	0	3	0.007	–	TYK2 NanoBRET IC50 (TYK2): did not have any activity
